TRAIL sens C8 = sensitizes caspase-8 expressing cells to TRAIL; NB7+C8 cells + TRAIL, ATPlite viability luminescence; inhibition (viability loss, TRAIL sensitization), % at 10 µM; 1% of 360,000 active;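 active = compounds causing at least 50% loss of cell viability in the single-dose screen, relative to plate controls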
FLuc inh counter = inhibits firefly luciferase, flagging false hits in luciferase inhibition screens. P08659. ATPLite firefly luciferase biochemical luminescence, 10 min. AID 1006. inhibition, % at 10 µM. 1.5% of 200,000 active;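 active = inhibition above about 50% when tested at 10 µM, limit read from the data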
Target sequence (P08659 whole entry, looked up): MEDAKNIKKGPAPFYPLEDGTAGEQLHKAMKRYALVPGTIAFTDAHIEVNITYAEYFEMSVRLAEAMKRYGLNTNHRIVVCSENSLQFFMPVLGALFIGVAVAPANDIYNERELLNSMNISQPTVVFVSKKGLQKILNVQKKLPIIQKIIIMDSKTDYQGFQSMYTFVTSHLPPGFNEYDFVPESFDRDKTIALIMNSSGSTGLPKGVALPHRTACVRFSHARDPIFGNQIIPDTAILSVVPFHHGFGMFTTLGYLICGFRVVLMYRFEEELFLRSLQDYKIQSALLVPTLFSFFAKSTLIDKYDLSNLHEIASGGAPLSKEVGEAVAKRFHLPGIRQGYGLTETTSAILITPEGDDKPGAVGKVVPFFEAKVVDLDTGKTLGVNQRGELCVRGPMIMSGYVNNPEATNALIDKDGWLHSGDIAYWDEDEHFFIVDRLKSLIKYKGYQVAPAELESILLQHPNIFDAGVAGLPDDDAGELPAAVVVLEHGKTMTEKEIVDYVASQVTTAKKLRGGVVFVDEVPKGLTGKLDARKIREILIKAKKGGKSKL
Platelet DG rel = modulates dense granule release in human platelets | human platelet-rich plasma, SFLLRN dense granule ATP release, luminescence | inhibition, %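 (compounds screened at 7.5 µM in platelet-rich plasma)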 | 0.22% of 300,000 active | AID 1663;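 active = mean replicate score, as percent of positive control, at or above 50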
FLuc act counter = firefly luciferase counter-screen for stimulation assays | activation factor at 10 µM | AID 1027 | 200,000 tested, under 10 active | P08659 | ATPlite luciferase biochemical, luminescence, 10 min; 0 = ATP-free wells, 1 = DMSO control;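 active = luciferase activation factor, scaled between plate controls, of at least 2 with compound at 10 µM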
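Assay system: Luciferase/luciferin detection reagent, cell-free biochemical luciferase assay / Read-out: luciferase activation / Benchmarks: No-ATP low control, compound-free enzyme-plus-ATP high control / Medium: PBS buffer for ATP / Detection: luminescence measurement of luciferase light output / Schedule: 10 min at ambient temperature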
PPC-1+TRAIL kill = compounds killing PPC-1 cancer cells with TRAIL present (potentiator screen, no TRAIL-free arm) | PPC-1 cells + TRAIL, ATPLite viability luminescence | cell killing (% activity), % at 4 µM or 5 µM | 0.41% of 220,000 active;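 active = cell killing above 50% in the first pass at 4 µM, then a duplicate retest at 5 µM averaging 50% or more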
Numbers stand for hits; - = inactive; . = no result given. Rows were chosen to be rich in hits. Some 1.6% of all compounds tested hit in one or more screens of this group.

SMILES	TRAIL sens C8	FLuc inh counter	Platelet DG rel	FLuc act counter	PPC-1+TRAIL kill
Cc1cccc(CN2CCN([C@@H]3CS(=O)(=O)N[C@H]3COCc3ccccc3)CC2)c1	-	.	.	.	.
O=C(OC1CC2CC1[C@H]1CCCCN1C2=O)N1CCCCC1 (stereo partly drawn)	-	.	.	.	.
Nc1ccn([C@@H]2O[C@H](C(=O)N(CCC3=CCCCC3)CC3CC3)[C@@H](O)[C@H]2O)c(=O)n1	-	.	.	.	.
Cc1cc(N(C)C)ccc1N=Nc1ccc(N)cc1	-	.	-	.	.
CN1C[C@@H](CO)O[C@@H](n2cnc3c(N4CCOCC4)ncnc32)C1	-	.	.	.	.
Nc1ccc2oc(-c3ccc4nc[nH]c4c3)nc2c1	57	83	-	-	-
Cc1nc(-c2ccc(NC(=O)CC(C)C)cc2)cs1	53	68	-	-	-
C=CC(=O)N1C/C(=C/c2ccc(F)cc2)C(=O)/C(=C\c2ccc(F)cc2)C1	93	.	.	.	.
O=C(Nc1cccc(C(F)(F)F)c1)Nc1nnc([C@@H]2C[C@H](O)[C@@H](CO)O2)s1	-	.	.	.	.
c1ccc2[nH]c(-c3ccc4c(c3)OCO4)nc2c1	71.8	.	73.1	.	.
Cc1ccc(-c2nnc(-c3ccc4c(c3)OCO4)o2)cc1	-	52.5	-	-	55.3
COC1=C(C)C(=O)C2=C(C1=O)C1C3CC4=C(C(=O)C(OC)=C(C)C4=O)C(CNC(=O)C(C)=O)N3C(C#N)C(C2)N1C (stereo not drawn)	86	.	.	.	.
Cc1cc(C)n2nc(CNS(=O)(=O)c3ccc(C(C)(C)C)cc3)nc2n1	-	.	.	.	.
O=C(CC(Nc1ccccc1)C(=O)O)c1ccccc1 (stereo not drawn)	-	78	-	-	-
Oc1cc(-c2ccc(N3CCCCC3)nc2)cc2cccnc12	74	.	.	.	.
Cc1cc(C(=O)N/N=C/c2c(C)nn(-c3ccccc3)c2C)n[nH]1	-	.	-	.	-
CCc1cc2c(COC(=O)c3cc(S(=O)(=O)N4CCOCC4)ccc3F)cc(=O)oc2cc1O	75	.	.	.	.
CC1(C(=O)NCc2ccccc2Br)CCN1Cc1csc2ccccc12 (stereo not drawn)	-	.	.	.	.
Cc1cccc(C)c1NC(=O)C(c1cc2ccccc2o1)N1CCC(c2ccccc2)CC1 (stereo not drawn)	-	.	.	.	.
O=C(CCC1CCCC1)Nc1ccc(OCC(=O)N2CCOCC2)cc1	-	73	-	-	-
CN(C)c1ccc(C(=O)OCc2ccccc2)cc1	-	-	-	-	-
CCn1c(/C=C/c2c(C)n(CC)c3ccccc23)nc2ccccc2c1=O	-	-	-	-	-
CC(C)NC(=S)N/N=C/c1ccc2c(c1)OCCO2	-	75.5	-	-	-
CCC(=O)N1CCCC(C(=O)NS(=O)(=O)c2cc(C)c(Cl)cc2C)CC1 (stereo not drawn)	-	.	.	.	.
COc1cc(CNC(=O)c2cc(-c3cc(Cl)ccc3OC)n[nH]2)cc(OC)c1	-	.	.	.	.
SMILES	TRAIL sens C8	FLuc inh counter	Platelet DG rel	FLuc act counter	PPC-1+TRAIL kill
O=c1c2sc(-c3ccccc3)cc2nc2n1CCC2	54	55	-	-	-
COc1ccc(Cc2c(-c3ccc(OC)c(OC)c3)nc3ccc(C)cn23)c(C)c1	-	.	.	.	.
Clc1ccc(-c2nnc(-c3ccccc3Cl)o2)cc1	-	74.3	-	-	-
CC(C)C(=O)N1CCC1(C)C(=O)Nc1cc(-c2ccccc2)nn1C (stereo not drawn)	-	.	.	.	.
Oc1ccccc1-c1cc(-c2ccc3c(c2)OCCO3)n[nH]1	53	66	-	-	-
CCCCc1ccc(-c2nc(N)n[nH]2)cc1	-	68	-	-	-
Cc1ccc(S(=O)(=O)N2[C@H](CC(=O)c3cccs3)OC[C@@H]2C(C)C)cc1	-	.	.	.	.
OC[C@@H]1CN(Cc2cccc3ccccc23)C[C@H](n2cnc3c(NCc4ccco4)ncnc32)O1	-	.	.	.	.
Cc1cccc(C)c1NC(=O)C1(C)CN(S(C)(=O)=O)CC(=O)N1CCc1ccc(O)cc1 (stereo not drawn)	-	.	.	.	.
O=c1c2[nH]c3ccc(F)cc3c2ncn1Cc1ccncc1	-	.	-	.	-
O=c1/c(=C/c2ccccn2)sc2nc3ccccc3n12	54	76	-	-	-
O=C1c2ccccc2CN1c1ccccc1	-	.	-	.	.
O=C(Nc1ccc(F)cc1)C(CCc1ccccc1)N1CCN(C(=O)c2ccco2)CC1 (stereo not drawn)	-	.	.	.	.
CN(C(=O)c1ccc(NC(=O)Cc2cccc(NC(=O)C3CCCN(S(=O)(=O)c4cccc([N+](=O)[O-])c4)C3)c2)cc1)C1CC1 (stereo not drawn)	53.8	.	.	.	.
COc1ccc(OC)c2c1sc(=NC(=O)c1ccco1)n2C	-	-	-	-	-
CCCC(=O)N1CCC1(C)C(=O)NS(=O)(=O)c1ccccc1 (stereo not drawn)	-	.	.	.	.
OC[C@@H]1CN(Cc2ccccc2)C[C@H](n2cnc3c(NCc4ccncc4)ncnc32)O1	-	.	.	.	.
O=c1[nH][nH]c2c1[C@H](c1ccc(Cl)cc1)O[C@H](C1CCCC1)C2	-	.	.	.	.
NC(=O)CSc1cn(Cc2ccc(F)cc2)c2ccccc12	-	-	59.2	-	-
O=C(O)COc1ccccc1/C=N/NC(=O)c1cc(-c2ccc(F)cc2)nc2ccccc12	-	58.6	-	-	-
O=C(N=Nc1c(O)[nH]c2ccc(Br)cc12)c1cc(-c2cccs2)nc2ccccc12	87	-	-	-	-
COc1ccc(-c2cc(=O)c3ccccc3s2)cc1	54	67	-	-	-
COc1ccc(-c2ccc(CN3C(C(C)C)C(=O)N(Cc4cn(CCC5OCCO5)nn4)CCS3(=O)=O)cc2)cc1 (stereo not drawn)	-	.	.	.	.
COc1ccccc1OCCNC(=O)CNC(=O)c1ccc2c(c1)OCO2	-	.	-	.	.
CCOc1ccc(-n2c(SCC(N)=O)nc3c([nH]c4ccccc43)c2=O)cc1	51.2	-	-	-	-
SMILES	TRAIL sens C8	FLuc inh counter	Platelet DG rel	FLuc act counter	PPC-1+TRAIL kill
CC1(C(=O)NS(=O)(=O)c2ccc(C#N)cc2)CCN1C(=O)Cc1ccc(-c2ccccc2)cc1 (stereo not drawn)	-	.	.	.	.
CCOc1cc(C(=O)O/N=C(\N)c2ccccn2)cc(OCC)c1OCC	61	.	-	.	.
Cc1cc2nc(/C=C/c3nc4cc(C)c(C)cc4[nH]3)[nH]c2cc1C	-	.	-	.	-
CCOC1=C2[C@@H](CN(S(=O)(=O)c3ccc(C)cc3)[C@H]2c2cccc3ccccc23)[C@H]2C(=O)NC(=O)[C@H]2C1	-	.	.	.	.
CC(C)C(=O)N1CCN(c2ccc(NC(=O)c3ccc([N+](=O)[O-])o3)cc2Cl)CC1	67.3	-	.	-	-
CC1(C(=O)NS(=O)(=O)c2cccs2)CCN1C(=O)C1CC1 (stereo not drawn)	-	.	.	.	.
Nc1nc(N)c2cc(Sc3ccc(Cl)cc3)ccc2n1	73	.	.	.	.
CCC(C)c1ccc(NC(=O)COC(=O)CCNC(=O)c2ccco2)cc1 (stereo not drawn)	-	.	.	.	.
Cc1nc2cc(NC(=O)Nc3cccc([N+](=O)[O-])c3)ccc2n1C	59.0	.	-	.	.

Bioassay records as filed in PubChem BioAssay.
